# Experimental data reported in ChEMBL document CHEMBL1123378, “Cardiotonic agents. 1. Synthesis and structure-activity relationships in a new class of 3-, 4-, and 5-pyridyl-2(1H)-quinolone derivatives” (1986).
# Legend:
# Cavia porcellus [1] = organism: Cavia porcellus; assay: Maximum response compared to maximum response to isoprenaline.; format: functional
# Summary of the method: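 Electrically paced isolated guinea pig left atria (2.5 Hz, 5 ms pulses, 50% above threshold) were held in Krebs–Henseleit at 32 °C under 95% O2/5% CO2 and 0.5 g resting tension. Intrinsic activity is the compound's maximal inotropic response divided by the isoprenaline maximum, with isoprenaline set to 1. The number of experiments is given per value.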
# Cavia porcellus [2] = organism: Cavia porcellus; assay: Positive inotropic activity in isolated left guinea pig atria.; format: functional; settings: read-out: ED50 (the source's name)
# Summary of the method: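 Isolated guinea pig left atria were paced electrically with square-wave pulses (2.5 Hz, 5 ms, voltage 50% above threshold) and stretched to 0.5 g resting tension. The bath was Krebs–Henseleit at 32 °C, gassed with 95% O2/5% CO2. An isoprenaline dose–response curve was run first to test each preparation. The ED50 (mol/L, dose giving 50% of maximum effect) was derived by the Ariens–Van Rossum method.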
Compound,EC50 (Cavia porcellus [2]) [µM],Intrinsic activity (Cavia porcellus [1])
Oc1nc2ccccc2cc1-c1cccnc1,300,0.08
COc1ccc(-c2ccncc2)c2c1NC(=O)CC2,31,0.75
CCO/C=C\C(=O)Nc1cc(-c2cccnc2)ccc1Cl,,0.28
CCO/C=C\C(=O)Nc1cccc(-c2cccnc2)c1,,0.42
CCO/C=C\C(=O)Nc1cccc(-c2ccccn2)c1,,0.33
CCO/C=C\C(=O)Nc1cc(-c2cccnc2)ccc1OC,,0.54
CC(C)NCC(O)c1ccc(O)c(O)c1 (centres undefined) [ISOPROTERENOL],,1
Cc1[nH]c(=O)c(C#N)cc1-c1ccncc1 [MILRINONE],14,0.67
COc1cc([S+](C)[O-])ccc1-c1nc2cccnc2[nH]1 (centres undefined) [SULMAZOLE],12,0.85

# Further lines, with some results ahead:
EC50 (Cavia porcellus [2]) [µM],Compound,Intrinsic activity (Cavia porcellus [1])
> 77,Cl.Nc1cc2ccccc2nc1O,0.2
20,Cl.Oc1ccc2c(-c3ccncc3)ccc(O)c2n1,0.24
35,COc1ccc(-c2ccncc2)c2ccc(O)nc12.Cl,0.75
6.75,Br.Oc1ccc2c(-c3cccnc3)ccc(O)c2n1,0.62
38,COc1cccc2c(-c3ccncc3)cc(O)nc12.Cl,0.45
22,Cl.Oc1cc(-c2ccncc2)c2cccc(O)c2n1,0.55
5.75,COc1ccc(-c2cccnc2)c2ccc(O)nc12.Cl,0.79
235,COc1ccc(N)c2ccc(O)nc12.Cl,0.23
12,COc1ccc(-c2cccnc2)c2c1NC(=O)CC2,0.56
8.3,COc1ccc(-c2cccnc2)cc1NC(=O)CC(C)=O,0.51
22,COc1ccc(-c2ccccn2)c2c1NC(=O)CC2,0.44
1.3,Oc1ccc2c(-c3cccnc3)cccc2n1,0.83
34.5,COc1ccc(-c2ccccn2)c2ccc(O)nc12,0.62
